Source: PubChem
TRPC4 agonist = activators of mouse TRPC4 channel. B-score at 10 µM. Q9QUQ5. HEK293 TRPC4beta/mu-opioid, Fluo4 calcium fluorescence; stronger effect = higher value. 310,000 tested, 0.49% active;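 active = B-score above 5 SD of library B-scores, and initial fluorescence ratio not above library mean plus 5 SD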;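 also: positive B-score marks a calcium rise read as TRPC4 activation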
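system = HEK293 cells stably co-expressing mouse TRPC4beta and mu-opioid receptor | schedule = Fluo4 dye loading 45 min at room temperature, 110 s recording | measure = B-scored integrated calcium fluorescence ratio | signal = Fluo4 calcium-sensitive dye fluorescence, kinetic, 1 Hz baseline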
TRPC6 inh = blocks the mouse TRPC6 cation channel | Q61143 | B-score at 10 µM | HEK293-TRPC6, membrane potential dye, ACh-evoked depolarization; stronger effect = lower value | 310,000 tested, 1.1% active | AID 2553;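 active = B-score under library mean minus 3 SD, initial fluorescence not abnormally high, positive integrated signal ratio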;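 also: B-score derived from integrated fluorescence ratio over the kinetic read; more negative B-score means stronger inhibition of depolarization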
Target sequence (Q61143 whole entry, looked up): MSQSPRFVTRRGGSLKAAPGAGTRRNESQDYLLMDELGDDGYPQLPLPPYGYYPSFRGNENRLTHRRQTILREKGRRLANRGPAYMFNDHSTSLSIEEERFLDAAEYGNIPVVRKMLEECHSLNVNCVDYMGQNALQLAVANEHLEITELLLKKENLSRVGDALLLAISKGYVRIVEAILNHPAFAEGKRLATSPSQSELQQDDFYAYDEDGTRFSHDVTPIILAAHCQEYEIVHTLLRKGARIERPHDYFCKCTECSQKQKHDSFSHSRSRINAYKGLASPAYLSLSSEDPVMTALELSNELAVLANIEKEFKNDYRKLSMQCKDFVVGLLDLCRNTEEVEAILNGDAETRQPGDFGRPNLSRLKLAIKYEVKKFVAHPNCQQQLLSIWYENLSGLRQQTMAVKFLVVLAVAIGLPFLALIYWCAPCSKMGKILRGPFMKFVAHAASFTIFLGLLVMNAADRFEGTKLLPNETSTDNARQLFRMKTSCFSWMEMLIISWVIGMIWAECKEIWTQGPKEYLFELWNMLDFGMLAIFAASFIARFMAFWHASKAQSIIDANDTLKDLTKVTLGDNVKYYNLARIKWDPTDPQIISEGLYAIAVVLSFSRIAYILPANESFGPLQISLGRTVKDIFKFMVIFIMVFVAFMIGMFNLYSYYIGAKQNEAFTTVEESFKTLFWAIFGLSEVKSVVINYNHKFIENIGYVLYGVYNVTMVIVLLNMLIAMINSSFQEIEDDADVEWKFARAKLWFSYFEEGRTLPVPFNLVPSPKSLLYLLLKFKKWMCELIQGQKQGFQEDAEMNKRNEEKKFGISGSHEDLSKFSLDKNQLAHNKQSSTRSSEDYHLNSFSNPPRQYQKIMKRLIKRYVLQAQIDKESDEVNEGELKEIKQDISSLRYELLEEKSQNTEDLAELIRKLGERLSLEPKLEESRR
TRPC4 PAM = TRPC4 (mouse) allosteric potentiation; B-score at 10 µM; Q9QUQ5; AID 2227; HEK293 TRPC4beta/mu-opioid, DAMGO EC20, Fluo-4 Ca2+ flux; stronger effect = higher value; 310,000 tested, 0.42% active;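 active = B-score of calcium response area above 5 SD of library B-scores, with initial fluorescence ratio within 5 SD of library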
TRPC6 act = activates the mouse TRPC6 cation channel. HEK293-TRPC6 membrane potential dye fluorescence; stronger effect = higher value. B-score at 10 µM. 310,000 tested, 0.13% active. Q61143. AID 2550;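 active = B-score of the integrated fluorescence ratio above library mean plus 3 SD, and starting fluorescence ratio within library mean plus 5 SD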;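 also: higher score means more depolarization so channel activation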
TRPC4 block = TRPC4 (mouse) channel inhibition; Q9QUQ5; HEK293 TRPC4beta/mu-opioid, DAMGO-evoked Fluo4 calcium flux; stronger effect = lower value; B-score at 10 µM; 300,000 tested, 0.39% active;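 active = B-score over 3 SD under the library average, no early fluorescence shift, positive overall ratio signal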
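Assay system – HEK293 line stably carrying TRPC4beta and mu-opioid receptor · Doses – single dose · Detection – Fluo4 calcium-dye fluorescence, kinetic read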
Of the large screens only hits and unclear results are named; the others gave an inactive call. Most compounds without a hit are left out; they make up all but 2.3% or so of the library.

O=[N+]([O-])c1cc(Cl)ccc1N1CCN(c2ccccc2O)CC1	TRPC4 PAM 12
CC(=O)Nc1ccc(Nc2cc(C)nc3ccccc23)cc1	none
Cc1cc(-c2cn3ccccc3n2)c(C)n1-c1ccccc1	TRPC4 block -7
O=C(CCc1ccc(Oc2cc([N+](=O)[O-])cc([N+](=O)[O-])c2)cc1)N1CCCCCC1	TRPC4 agonist 75, TRPC4 block -6
CC(OC(=O)c1cccs1)C(=O)NCC1CCCO1 (centres undefined)	none
Nc1c(C(=O)Nc2cccc(F)c2)nnn1-c1ccc2c(c1)OCCO2	none
Oc1ccc(C(c2nnnn2CCc2ccccc2)N2CCN(c3nc4ccccc4s3)CC2)cc1 (centres undefined)	TRPC4 agonist 77
CC(O)(C#CCN1CCCC1)c1ccccc1 (centres undefined)	none
CC1CN(CCOCCOc2ccccc2-c2ccccc2)CC(C)O1 (centres undefined)	TRPC4 agonist 63
OCCN1CCN(Cc2cc(Br)cc(Br)c2O)CC1	TRPC4 agonist 176
O=C(/C=C/c1ccco1)Oc1cc(Br)cc(/C=N/NC(=O)c2ccccc2O)c1	TRPC4 PAM 12
CO/N=C/c1ccc(N2CCN(C(=O)c3ccc(F)cc3)CC2)c([N+](=O)[O-])c1	none
CC(NC(=O)C1CC1)C(c1cccs1)N1CCN(c2ccccc2)CC1 (centres undefined)	TRPC4 agonist 44
CCOCc1cn(CC(=O)c2ccc([N+](=O)[O-])cc2)c(C)nc1=N	none
Cc1sc(NC(=O)c2ccco2)c(C(c2cccnc2)N2CCN(c3ccc(F)cc3)CC2)c1C (centres undefined)	none
Cc1cc(OCC(=O)NNC(=S)NC(=O)c2ccc(Br)o2)ccc1Cl	TRPC4 PAM 16
CCOC(=O)C1(CC2CCCCO2)CCN(S(=O)(=O)c2ccccc2)CC1 (centres undefined)	none
CCOC(=O)C1(Cc2cccc(F)c2)CCN(Cc2cnn(CC)c2)CC1	TRPC4 agonist 125
O=C(CC1C(=O)NCCN1Cc1cccc(Oc2ccccc2)c1)NCCc1cscn1 (centres undefined)	none
Cc1ccc(C(C)(C)C)cc1S(=O)(=O)Nc1nc2ccccc2nc1Cl	TRPC4 block -6
CCCCN(CC)CCNC(=O)C1CCN(S(=O)(=O)c2cccc3nsnc23)CC1	none
Cc1cc(C(=O)Cn2nnc3ccccc3c2=O)c(C)n1-c1ccccc1F	TRPC4 PAM 14
OC(CC#CCN1CCCCC1)(c1ccccc1)c1ccccc1	none
CCOCc1cn(CC(=O)c2ccc(Cl)cc2)c(C)nc1=N	TRPC4 block -8
Cc1nc(-c2ccccc2)sc1C(=O)O	none
COc1cc(O)ccc1C(=O)CCc1ccc(O)cc1	none
COc1ccc(CCNC(=O)C2CCN(C(=O)c3ccc(C(C)(C)C)cc3)CC2)cc1	TRPC4 PAM 17
CCCOc1ccc(-c2nc(SCc3ccccc3)[nH]c(=O)c2C#N)cc1OC	TRPC4 block -7
COc1cccc(CN2CCNC(=O)C2CC(=O)NCCc2ccccn2)c1 (centres undefined)	TRPC4 agonist 54
CC(C)(C)C(=O)Cn1c(=N)n(Cc2ccccc2)c2ccccc21	none
COc1ccc(-c2csc(N(CCCN(C)C)C(=O)c3cccs3)n2)cc1	TRPC4 agonist 56
CCCN1CN(Cc2ccco2)c2nc3ccccc3n2C1	TRPC4 block -6
O=C(CC1C(=O)NCCN1CC1CCCCC1)NCCc1ccc(F)cc1 (centres undefined)	TRPC4 agonist 51
CN(C)c1ccc(-c2nc3ccccc3n2C)cc1	TRPC4 agonist 46
Clc1ccc(-c2csc3ncnc(NCCN4CCOCC4)c23)cc1	TRPC4 block -5
CCCN=C(Nc1ccc(Cl)cc1)c1cccnc1	none
COc1ccccc1C(=O)Nc1c(C(=O)N(CCN(C)C)Cc2ccco2)oc2ccccc12	none
Cc1ccc(N2C(=O)N(CC(=O)Nc3ccc(C)cc3Cl)C(=O)C2C)cc1 (centres undefined)	none
Cc1cc(N2CCOCC2)nc(N2CCOCC2)n1	none
c1ccc2c(c1)nc(N1CCCCCC1)c1ccccc12	none
CCOc1ccc(NC(=O)CCN2C(=O)c3ccccc3C2=O)cc1	none
